# Assay results published in ChEMBL document CHEMBL3351477, “A C-14 labeled Py-Im polyamide localizes to a subcutaneous prostate cancer tumor” (Bioorg Med Chem, 2014).
# Columns and labels:
# [1] = system: Liver; test: Drug level in human LNCaP cells xenografted NSG mouse liver at 20 nmol, ip dosed on days 1, 4 and 7 measured 24 hrs after last dose by liquid scintillation counting method relative to single injection dose; type: ADME, organism-based; settings: in vivo
# Method in brief: (§1)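 Male NSG mice bearing subcutaneous flank LNCaP xenografts. The graft was 2.5M cells in 200 μL of 1:1 culture medium/matrigel, using cells at or below passage 25 with >90% viability by trypan blue. C-14 labeled compound was given i.p. at 20 nmol per animal 4-8 weeks after engraftment. Mice were euthanized by CO2. Tumor, kidney, liver and lung were excised.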
# [2] = system: Liver; test: Drug level in human LNCaP cells xenografted NSG mouse liver at 20 nmol, ip measured after 24 hrs by liquid scintillation counting method relative to lung; type: ADME, organism-based; settings: in vivo; method in brief: as §1
# [3] = system: Liver; test: Drug level in human LNCaP cells xenografted NSG mouse liver at 20 nmol, ip measured after 24 hrs by liquid scintillation counting method relative to kidney; type: ADME, organism-based; settings: in vivo; method in brief: as §1
# [4] = system: Tumour; test: Drug level in human LNCaP cells xenografted NSG mouse tumor at 20 nmol, ip measured after 4 hrs by liquid scintillation counting method relative to liver; type: ADME, organism-based; settings: in vivo; method in brief: as §1
# [5] = system: Tumour; test: Drug level in human LNCaP cells xenografted NSG mouse tumor at 20 nmol, ip measured after 24 hrs by liquid scintillation counting method; type: ADME, organism-based, Neoplasm; settings: in vivo; method in brief: as §1
# [6] = system: Kidney; test: Drug level in human LNCaP cells xenografted NSG mouse kidney at 20 nmol, ip measured after 24 hrs by liquid scintillation counting method; type: ADME, organism-based; settings: in vivo; method in brief: as §1
# [7] = system: Tumour; test: Drug level in human LNCaP cells xenografted NSG mouse tumor at 20 nmol, ip dosed on days 1, 4 and 7 measured 24 hrs after last dose by liquid scintillation counting method; type: ADME, organism-based, Neoplasm; settings: in vivo, read-out: Drug uptake; method in brief: as §1
# [8] = system: Tumour; test: Drug level in human LNCaP cells xenografted NSG mouse tumor at 20 nmol, ip measured after 24 hrs by liquid scintillation counting method relative to other tissues; type: ADME, organism-based, Neoplasm; settings: in vivo; method in brief: as §1
# [9] = system: Lung; test: Drug level in human LNCaP cells xenografted NSG mouse lung at 20 nmol, ip measured up to 1 to 7 days by liquid scintillation counting method; type: ADME, organism-based; settings: in vivo; method in brief: as §1
# [10] = system: Tumour; test: Drug level in human LNCaP cells xenografted NSG mouse tumor at 20 nmol, ip measured up to 1 to 7 days by liquid scintillation counting method; type: ADME, organism-based, Neoplasm; settings: in vivo; method in brief: as §1
# [11] = system: Tumour; test: Drug level in human LNCaP cells xenografted NSG mouse tumor at 20 nmol, ip measured after 24 hrs by liquid scintillation counting method relative to liver; type: ADME, organism-based; settings: in vivo; method in brief: as §1
# [12] = system: Liver; test: Drug level in human LNCaP cells xenografted NSG mouse liver at 20 nmol, ip measured up to 1 to 7 days by liquid scintillation counting method; type: ADME, organism-based; settings: in vivo; method in brief: as §1
# [13] = system: Lung; test: Drug level in human LNCaP cells xenografted NSG mouse lung at 20 nmol, ip measured after 24 hrs by liquid scintillation counting method; type: ADME, organism-based; settings: in vivo; method in brief: as §1
# [14] = system: Kidney; test: Drug level in human LNCaP cells xenografted NSG mouse kidney at 20 nmol, ip dosed on days 1, 4 and 7 measured 24 hrs after last dose by liquid scintillation counting method relative to single injection dose; type: ADME, organism-based; settings: in vivo; method in brief: as §1
# [15] = system: Liver; test: Drug level in human LNCaP cells xenografted NSG mouse liver at 20 nmol, ip measured after 24 hrs by liquid scintillation counting method; type: ADME, organism-based; settings: in vivo; method in brief: as §1
# [16] = system: Tumour; test: Drug level in human LNCaP cells xenografted NSG mouse tumor at 20 nmol, ip dosed on days 1, 4 and 7 measured 24 hrs after last dose by liquid scintillation counting method relative to single injection dose; type: ADME, organism-based, Neoplasm; settings: in vivo; method in brief: as §1
# [17] = system: Kidney; test: Drug level in human LNCaP cells xenografted NSG mouse kidney at 20 nmol, ip measured up to 1 to 7 days by liquid scintillation counting method; type: ADME, organism-based; settings: in vivo; method in brief: as §1
SMILES,fold change (FC) [1],fold change (FC) [2],fold change (FC) [3],fold change (FC) [4],concentration ([5]; read-out: Drug uptake) [nM],Drug uptake [6],concentration [7] [nM],fold change (FC) [8],Drug uptake [9] [mg/kg],Drug uptake [10] [mg/kg],fold change (FC) [11],Drug uptake [12] [mg/kg],Drug uptake [13],fold change (FC) [14],Drug uptake [15],fold change (FC) [16],Drug uptake [17] [mg/kg],Drug uptake [5]
CC(=O)N[C@H](CCNC(=O)c1cc(NC(=O)c2cc(NC(=O)c3cc(NC(=O)c4nccn4C)cn3C)cn2C)cn1C)C(=O)Nc1cn(C)c(C(=O)Nc2cc(C(=O)Nc3cc(C(=O)Nc4cc(C(=O)NCCCN(C)CCCN[14C](=O)c5cccc([14C](=O)O)c5)n(C)c4)n(C)c3)n(C)c2)n1,1.8,8.7,4.2,2,1060,0.25 mg/kg,2500,2,0.06,0.45,1.5,0.27,0.12 mg/kg,1.8,1.04 mg/kg,2.4,0.05,
C[14C](=O)N[C@H](CCNC(=O)c1cc(NC(=O)c2cc(NC(=O)c3cc(NC(=O)c4nccn4C)cn3C)cn2C)cn1C)C(=O)Nc1cn(C)c(C(=O)Nc2cc(C(=O)Nc3cc(C(=O)Nc4cc(C(=O)NCCCN(C)CCCNC(=O)c5cccc(C(=O)O)c5)n(C)c4)n(C)c3)n(C)c2)n1,,,,,,Active,,,,,,,Active,,Active,,,Active
CN(CCCNC(=O)c1cc(NC(=O)c2cc(NC(=O)c3cc(NC(=O)c4nc(NC(=O)[C@H](N)CCNC(=O)c5cc(NC(=O)c6cc(NC(=O)c7cc(NC(=O)c8nccn8C)cn7C)cn6C)cn5C)cn4C)cn3C)cn2C)cn1C)CCCN[14C](=O)c1cccc([14C](=O)O)c1,,,,,,Active,,,,,,,0.93 mg/kg,,Active,,,Active
